These results are taken from publication PMC9058365 (RSC Advances, 2020).

One series can be described thus: Pharmacokinetic study. It counts as in vivo. The settings on record: rabbit plasma, n = 3; for T max: 5 IU kg^−1, HPLC; for AUC0–12: 5 IU kg^−1, trapezoidal method, mean ± SD.
The subject of series [1] is New Zealand albino rabbits. The experiment in a line: In vivo tolerance study. The settings on record: rabbit eye, scale 0-3, n = 3. Put shortly: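 Male New Zealand albino rabbits (1.5–2.0 kg) free of ocular inflammation, housed at 25 ± 2 °C, 75% RH, 12:12 h light cycle. Nine animals were split into three groups of three. […] Macroscopic signs were graded at 0.5, 4.0 and 16.0 h, and scores were summed into an overall irritation index.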

Series [2] relates to diabetic rabbits (streptozotocin). The experiment in a line: In vivo anti-diabetic study. Further details: species or system rabbit. The settings on record: at 4 h, subcutaneous injection, n = 3. Put shortly: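 Male New Zealand albino rabbits (1.5–2.0 kg) made diabetic by intravenous streptozotocin (65 mg kg−1, in citrate buffer pH 5.0) given in the evening for three days. Baseline blood glucose was taken on day 1 after overnight fasting. Blood glucose was followed over time and expressed as % of initial level, n = 3 per group.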

The conditions of series [3]: rabbits, administered topically via ocular route; ref 25 (Yamamoto et al., 1989); cited from earlier work.
The mark [4] stands for this setting: 0.5 h after single instillation of 50 μl.
The mark [5] stands for this setting: 4.0 h after single instillation of 50 μl.
Setting [6] is: 16.0 h after single instillation of 50 μl.

Insulin [Plain insulin solution]: in the series “Pharmacokinetic study” (ocular instillation), the T max was 19.8 min and the “AUC0–12” value was 1870 ± 1700 ng·h/mL. In addition, in series [1] (setting [4]), the Conjunctiva grade came to 0, the Cornea grade is 0, the Discharge grade came out at 0 and the Lids grade is reported as 0. In series [1] (setting [5]), this substance gave a Conjunctiva grade of 0, a Cornea grade of 0, a Discharge grade of 1 and a Discomfort grade of 0. The Lids grade in series [1] (setting [5]) is recorded as 0. For the same substance, in series [1] (setting [6]), the Conjunctiva grade is listed as 0, the Cornea grade was determined as 0, the Discharge grade came to 0 and the Discomfort grade is recorded as 0. The substance also came in with a Lids grade in series [1] (setting [6]) of 0.

For the substance “Subcutaneous insulin injection: subcutaneous injection of human insulin solution”, the “drop in blood glucose level” value in series [2] is given as 71.08 ± 3.24. Also, in the series “Pharmacokinetic study” (subcutaneous injection), the T max came out at 30 min and the “AUC0–12” value was determined as 197380 ± 2760 ng·h/mL.

For insulin, the bioavailability entry in series [3] is listed as “less than 1%”.
